Test results published in paper PMC3149845 (The Journal of neuroscience : the official journal of the …, 2011).

What was measured:
[1] = molecular target: T1, hTas1R2/smTas1R3 (Homo sapiens, UniProt Q8TE23); test: Ca2+ mobilization, mismatched receptor; assay type: cell-based, human/squirrel monkey; conditions: aspartame 10mM, neotame 1mM, sucralose 2 mM, D-tryptophan 5mM, sucrose 150mM; vs control / wild type human receptor
T1 sequence (Q8TE23 20-839): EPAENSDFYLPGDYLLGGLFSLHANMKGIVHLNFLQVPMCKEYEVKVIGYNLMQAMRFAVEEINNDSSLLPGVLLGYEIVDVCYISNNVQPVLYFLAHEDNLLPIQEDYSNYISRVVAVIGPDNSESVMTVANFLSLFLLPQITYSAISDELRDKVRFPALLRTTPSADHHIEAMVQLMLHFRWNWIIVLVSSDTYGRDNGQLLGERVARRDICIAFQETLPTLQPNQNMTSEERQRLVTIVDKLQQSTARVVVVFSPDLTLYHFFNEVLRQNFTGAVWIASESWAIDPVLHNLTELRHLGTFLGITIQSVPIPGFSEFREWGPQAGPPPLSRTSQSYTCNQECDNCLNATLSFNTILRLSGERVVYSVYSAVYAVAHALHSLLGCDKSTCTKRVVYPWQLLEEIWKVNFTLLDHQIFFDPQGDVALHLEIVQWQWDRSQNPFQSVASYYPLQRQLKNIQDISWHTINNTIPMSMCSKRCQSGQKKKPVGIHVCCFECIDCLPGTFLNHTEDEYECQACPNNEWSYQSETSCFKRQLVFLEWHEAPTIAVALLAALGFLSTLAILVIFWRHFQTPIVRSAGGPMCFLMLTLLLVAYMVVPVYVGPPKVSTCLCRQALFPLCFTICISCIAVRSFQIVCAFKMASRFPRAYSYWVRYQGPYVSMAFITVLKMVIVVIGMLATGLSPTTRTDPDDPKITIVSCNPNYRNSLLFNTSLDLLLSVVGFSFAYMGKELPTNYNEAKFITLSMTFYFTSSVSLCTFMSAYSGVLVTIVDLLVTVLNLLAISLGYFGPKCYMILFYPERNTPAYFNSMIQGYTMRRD
How it was run: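 Transfected HEK293E cells (50,000/well; 0.06 μg Tas1R plasmid and 0.06 μg Gα16-gust44 per well) were medium-changed at 20 h, then loaded after 24 h with 3 μM Fluo-4 AM in HBSS/20 mM HEPES for 1 h. Tastant added 30 s into scan; fluorescence (ex 488/em 525 nm) read every 2 s for 150 s. ΔF/F normalized to the hTas1R2/hTas1R3 sucralose response; three independent experiments; unpaired t test.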

[2] = molecular target: T2, smTas1R2/hTas1R3 (Saimiri sciureus, UniProt A3QP08); test: Ca2+ mobilization, mismatched receptor; assay type: cell-based, human/squirrel monkey; conditions: aspartame 10mM, neotame 1mM, sucralose 2 mM, D-tryptophan 5mM, sucrose 150mM
T2 sequence (A3QP08 20-834): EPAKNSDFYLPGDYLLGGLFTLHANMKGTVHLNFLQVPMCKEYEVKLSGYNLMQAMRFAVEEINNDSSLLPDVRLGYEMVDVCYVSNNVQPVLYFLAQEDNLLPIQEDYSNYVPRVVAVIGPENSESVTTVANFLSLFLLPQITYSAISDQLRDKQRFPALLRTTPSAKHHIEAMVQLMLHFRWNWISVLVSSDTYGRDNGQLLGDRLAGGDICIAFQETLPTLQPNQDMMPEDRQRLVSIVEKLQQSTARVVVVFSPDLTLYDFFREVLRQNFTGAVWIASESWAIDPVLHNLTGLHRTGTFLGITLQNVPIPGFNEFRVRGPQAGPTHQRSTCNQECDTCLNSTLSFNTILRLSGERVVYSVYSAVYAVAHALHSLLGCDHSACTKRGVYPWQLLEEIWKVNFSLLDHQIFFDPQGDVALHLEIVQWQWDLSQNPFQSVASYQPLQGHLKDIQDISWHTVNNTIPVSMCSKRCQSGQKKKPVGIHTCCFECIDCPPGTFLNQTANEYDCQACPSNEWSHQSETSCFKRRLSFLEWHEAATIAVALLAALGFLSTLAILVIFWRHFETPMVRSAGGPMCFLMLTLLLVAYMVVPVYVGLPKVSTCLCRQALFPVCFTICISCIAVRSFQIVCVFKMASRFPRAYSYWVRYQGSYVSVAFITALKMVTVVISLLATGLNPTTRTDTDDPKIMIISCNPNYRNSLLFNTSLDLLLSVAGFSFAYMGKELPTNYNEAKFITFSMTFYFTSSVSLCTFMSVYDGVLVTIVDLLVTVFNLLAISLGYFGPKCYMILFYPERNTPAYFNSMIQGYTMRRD
T2 sequence (Q7RTX0 21-852 partner): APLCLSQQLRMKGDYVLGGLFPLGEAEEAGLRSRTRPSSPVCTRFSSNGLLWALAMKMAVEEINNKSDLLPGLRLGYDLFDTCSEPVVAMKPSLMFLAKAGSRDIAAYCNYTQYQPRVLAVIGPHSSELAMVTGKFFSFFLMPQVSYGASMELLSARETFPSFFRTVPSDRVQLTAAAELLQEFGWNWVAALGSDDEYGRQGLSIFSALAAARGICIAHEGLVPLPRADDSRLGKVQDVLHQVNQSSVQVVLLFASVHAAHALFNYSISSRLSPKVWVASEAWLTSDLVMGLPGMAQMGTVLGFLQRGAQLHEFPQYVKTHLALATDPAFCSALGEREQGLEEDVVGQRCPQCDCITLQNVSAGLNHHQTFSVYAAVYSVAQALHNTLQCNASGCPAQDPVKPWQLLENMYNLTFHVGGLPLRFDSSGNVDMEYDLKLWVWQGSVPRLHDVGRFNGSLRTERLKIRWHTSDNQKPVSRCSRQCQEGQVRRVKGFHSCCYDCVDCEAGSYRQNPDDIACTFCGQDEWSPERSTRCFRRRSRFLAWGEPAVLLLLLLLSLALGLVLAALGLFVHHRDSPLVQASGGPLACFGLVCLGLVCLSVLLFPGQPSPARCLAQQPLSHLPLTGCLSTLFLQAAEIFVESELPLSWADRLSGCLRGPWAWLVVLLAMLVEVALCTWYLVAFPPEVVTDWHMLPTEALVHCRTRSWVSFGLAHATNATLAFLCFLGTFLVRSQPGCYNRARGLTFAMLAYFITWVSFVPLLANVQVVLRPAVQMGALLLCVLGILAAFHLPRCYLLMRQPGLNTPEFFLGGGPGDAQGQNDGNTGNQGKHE
How it was run: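 HEK293E cells grown at 37°C in Opti-MEM with 5% FBS and seeded at 50,000/well. Cells co-lipofected with Tas1R plasmids and Gα16-gust44 (0.06 μg each per well); medium changed at 20 h, assayed 24 h later. Cells loaded 1 h with Fluo-4 AM in HEPES-buffered HBSS. Tastant added at 30 s; fluorescence (ex 488/em 525 nm) read every 2 s for 150 s more. ΔF/F normalised to human receptor maximal sucralose response; mean ± SEM, three independent experiments.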

Row | SMILES | calcium response to sweetener [1] | calcium response to sweetener [2]
1 | N[C@H](Cc1c[nH]c2ccccc12)C(=O)O [D-tryptophan] | reduced responses | remained intact or reduced
2 | OC[C@H]1O[C@@](CO)(O[C@H]2O[C@H](CO)[C@@H](O)[C@H](O)[C@H]2O)[C@@H](O)[C@@H]1O [sucrose] | reduced responses | remained intact or reduced
